In ChEMBL document CHEMBL2412953, “Synthesis and biological evaluation of new N-alkylcarbazole derivatives as STAT3 inhibitors: preliminary study” (Eur J Med Chem, 2013) one finds inhibition and Activity data, which are given here for 14 compounds.

Assay [1] concerns the target Signal transducer and activator of transcription 3 (Homo sapiens) (UniProt P40763). The assay can be described thus: Inhibition of IL-6-stimulated STAT3 activation in human THP1 cells at 100 uM incubated for 30 mins prior to IL-6 stimulation measured after 15 mins by EMSA relative to control. The format is cell-based. Particulars: THP-1. The method, boiled down: (§1)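 THP-1 cells (1.5 × 10⁶/mL; RPMI 1640, 10% FBS, 37 °C, 5% CO₂) pretreated 30 min with compound, then IL-6 20 ng/mL for 15 min. Nuclear extracts, made with protease inhibitors, were assayed for STAT3 DNA-binding by EMSA in Hepes pH 7.9 buffer with poly(dI-dC). Gel bands quantified by densitometry; % inhibition versus IL-6 alone, mean ± SD.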

The target is the same in assay [2]. Description: Inhibition of IL-6-induced cytosolic STAT3 phosphorylation at Tyr705 in human THP1 cells at 50 uM incubated for 30 mins prior to IL-6 induction measured after 15 mins by Western blot analysis. The assay is classed as cell-based. Particulars: THP-1. The gist of the method:
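THP-1 cells (1.5 × 10⁶/mL) pretreated 30 min, then IL-6 20 ng/mL for 15 min. Cells were lysed at 4 °C in HEPES pH 7.4 NP-40 buffer with protease and phosphatase inhibitors. Lysate protein was run on 7.5% SDS-PAGE, blotted to PVDF and probed overnight at 4 °C with rabbit anti-phospho-Tyr705 STAT3.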
(In general: Immunoblotting shows a protein as a band on a membrane.)

Assay [3] concerns the target T1, Signal transducer and activator of transcription 1-alpha/beta (Homo sapiens) (UniProt P42224).
T1 sequence (whole entry): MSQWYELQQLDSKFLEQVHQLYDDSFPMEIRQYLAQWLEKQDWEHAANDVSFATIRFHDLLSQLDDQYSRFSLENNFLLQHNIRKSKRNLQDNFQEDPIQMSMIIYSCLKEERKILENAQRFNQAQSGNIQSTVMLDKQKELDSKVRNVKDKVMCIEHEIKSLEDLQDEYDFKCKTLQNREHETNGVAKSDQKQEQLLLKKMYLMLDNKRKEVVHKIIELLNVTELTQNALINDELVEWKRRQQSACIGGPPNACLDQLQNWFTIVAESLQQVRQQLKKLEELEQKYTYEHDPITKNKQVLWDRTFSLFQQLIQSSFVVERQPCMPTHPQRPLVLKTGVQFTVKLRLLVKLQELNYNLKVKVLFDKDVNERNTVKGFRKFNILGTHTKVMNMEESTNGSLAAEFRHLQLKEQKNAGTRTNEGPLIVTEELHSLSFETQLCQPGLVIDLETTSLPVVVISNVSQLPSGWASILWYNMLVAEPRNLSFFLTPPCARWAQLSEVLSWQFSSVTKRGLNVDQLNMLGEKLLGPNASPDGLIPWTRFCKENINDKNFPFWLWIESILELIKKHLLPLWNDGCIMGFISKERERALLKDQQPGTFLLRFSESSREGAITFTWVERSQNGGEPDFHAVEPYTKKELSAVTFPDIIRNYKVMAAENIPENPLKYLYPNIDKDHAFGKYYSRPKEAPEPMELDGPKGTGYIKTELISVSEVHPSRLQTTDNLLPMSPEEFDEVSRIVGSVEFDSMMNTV
Description: Inhibition of IFNgamma-induced STAT1 activation in human THP1 cells at 50 uM incubated for 30 mins prior to IFNgamma induction measured after 30 mins by EMSA. The following applies: THP-1. The format is cell-based. The gist of the method:
(§2)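 THP-1 cells (1.5 × 10⁶/mL) pretreated 30 min with compound, then stimulated 30 min with IFNγ (STAT1) or TNFα plus LPS (NF-κB). Nuclear extracts were analysed for DNA-binding by EMSA.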
For orientation: In EMSA bound probe runs differently from free probe, usually more slowly.

Assay [4] relates to THP-1. Description: Inhibition of TNFalpha and LPS-induced NFkappaB activation in human THP1 cells at 50 uM incubated for 30 mins prior to TNFalpha and LPS-induction measured after 30 mins by EMSA. The assay is classed as cell-based. The method, boiled down: as §2
Assay [5] has as its target Signal transducer and activator of transcription 3 (Homo sapiens) (UniProt P40763). Description: Inhibition of IL-6-stimulated STAT3 activation in human THP1 cells at 50 uM incubated for 30 mins prior to IL-6 stimulation measured after 15 mins by EMSA relative to control. The assay is classed as cell-based. The following applies: THP-1. The gist of the method: as §1
Assay [6] concerns THP-1. The assay can be described thus: Effect on total STAT3 level in IL-6-stimulated human THP1 cells at 50 uM incubated for 30 mins prior to IL-6 stimulation measured after 15 mins by Western blot analysis. The format is functional, cell-based.

Calls of active or inactive are those of the source. No cut-off for these calls is given here.

Chain of Signal transducer and activator of transcription 3 (Homo sapiens) (P40763 whole entry): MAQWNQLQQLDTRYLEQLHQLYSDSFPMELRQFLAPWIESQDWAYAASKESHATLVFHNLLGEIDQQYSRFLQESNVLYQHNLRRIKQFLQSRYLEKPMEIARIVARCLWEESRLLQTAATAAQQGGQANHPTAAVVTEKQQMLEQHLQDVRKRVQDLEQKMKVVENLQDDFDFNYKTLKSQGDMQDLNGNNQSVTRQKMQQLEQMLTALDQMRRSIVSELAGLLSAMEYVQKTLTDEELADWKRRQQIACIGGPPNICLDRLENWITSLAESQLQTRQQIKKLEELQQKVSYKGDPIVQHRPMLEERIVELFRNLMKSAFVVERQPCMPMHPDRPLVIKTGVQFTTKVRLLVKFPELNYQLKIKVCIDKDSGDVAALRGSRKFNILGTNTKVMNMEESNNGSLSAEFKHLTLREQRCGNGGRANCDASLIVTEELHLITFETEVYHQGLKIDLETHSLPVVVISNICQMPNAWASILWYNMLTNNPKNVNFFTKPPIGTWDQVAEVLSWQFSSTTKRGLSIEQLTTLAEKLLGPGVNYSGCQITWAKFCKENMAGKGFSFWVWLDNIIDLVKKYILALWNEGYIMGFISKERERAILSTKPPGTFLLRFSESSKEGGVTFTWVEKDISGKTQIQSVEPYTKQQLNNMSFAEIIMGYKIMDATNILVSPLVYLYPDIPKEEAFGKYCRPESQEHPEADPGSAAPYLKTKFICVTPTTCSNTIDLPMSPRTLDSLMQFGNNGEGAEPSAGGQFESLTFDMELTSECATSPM

Turning to `COC(=O)c1ccccc1OCCCCCCn1c2ccccc2c2ccc(O)cc21`, in assay [1], the inhibition (as a rule, the share of the control response that was lost under treatment) was 1%. The same measure, in the same setting: for `COC(=O)c1cc(OCCCCCn2c3ccccc3c3c(O)cccc32)cc(C(=O)OC)c1` the value was 20%; for `COC(=O)c1ccccc1OCCCCCCn1c2ccccc2c2c(O)cccc21`, 3%; for `COC(=O)c1cc(OCCCCCCCn2c3ccccc3c3c(O)cccc32)cc(C(=O)OC)c1`, 6%. For the compound `COC(=O)c1ccccc1OCCCCCCn1c2ccc(OC)cc2c2c(C)ccc(C)c21`, in assay [1], the inhibition turned out to be 1%. `COC(=O)c1cc(OCCCCCCCn2c3ccccc3c3ccc(O)cc32)cc(C(=O)OC)c1` showed an inhibition in assay [1] of 5%. In the case of `COC(=O)c1cc(OCCCCCn2c3ccc(OC)cc3c3c(C)ccc(C)c32)cc(C(=O)OC)c1`, the inhibition result in assay [2] was “Active”. The inhibition entry in assay [3] and in assay [4] was “inactive” each time. The inhibition in assay [5] was determined as 50%. The result in assay [6] was inactive. The compound `COC(=O)c1cc(OCCCCCn2c3ccccc3c3ccc(O)cc32)cc(C(=O)OC)c1` returned an inhibition in assay [1] of 1%. Turning to `COC(=O)c1cc(OCCCCCCn2c3ccc(OC)cc3c3c(C)ccc(C)c32)cc(C(=O)OC)c1`, in assay [2], the inhibition entry was “Active”. In addition, the inhibition result in assay [3] and in assay [4] was “inactive” each time. Moreover, the inhibition in assay [5] was found to be 95%. For the same compound, the result in assay [6] was inactive. The compound `COC(=O)c1ccccc1OCCCCCCCn1c2ccc(OC)cc2c2c(C)ccc(C)c21` showed an inhibition in assay [1] of 6%. Compound `COC(=O)c1ccccc1OCCCCCn1c2ccc(OC)cc2c2c(C)ccc(C)c21` gave an inhibition in assay [1] of 3%.

In assay [1], `COC(=O)c1cc(OCCCCCCn2c3ccccc3c3ccc(O)cc32)cc(C(=O)OC)c1` returned an inhibition of 1%.

With `COC(=O)c1cc(OCCCCCCCn2c3ccc(OC)cc3c3c(C)ccc(C)c32)cc(C(=O)OC)c1`, the inhibition entry in assay [2] is “Active”. Besides, the inhibition result in assay [3] and in assay [4] was “inactive” throughout. The compound further yielded an inhibition in assay [5] of 90%. Moreover, the result in assay [6] was inactive. As for `COC(=O)c1cc(OCCCCCCn2c3ccccc3c3c(O)cccc32)cc(C(=O)OC)c1`, in assay [1], the inhibition is 5%.
